Measurements gathered from unrelated publications.
Compare with care: the assays were run in different laboratories.
Cell line: HepG2
Observed: cell growth or viability

Cc1cc(=O)oc2ccc(-c3cc(-c4ccc(Br)cc4)nc(N)n3)c(O)c12 — inhibition (MTT; 128 µg/mL, 72 h): 20%
CCOC(=O)c1ccc(-n2c(C)cc(/C=C/c3ccc(OC)cc3)c(C#N)c2=O)cc1 — viability (MTT; 12.5 µM, 24 h): 83.5%
CCNC(=O)c1cn(CC)c2cc(N3CCC(C)CC3)c(F)cc2c1=O — EC50 (ATP luminescence; 48 h): > 40 µM
COc1ccc(NC(=O)c2c(Nc3ccccc3)sc(C#N)c2NC(=O)CNc2ccc(Cl)cc2)cc1 — viability (SRB; 1 µM, 48 h): 45.3%
COc1cc2ncnc(Nc3ccc(F)c(Cl)c3)c2cc1NC(=O)N/N=C/c1cccn1CCN(C)C — IC50 (MTT; 72 h): 0.11 µM
CCOC(=O)c1ccc(-n2c(C)cc(/C=C/c3ccc(OCC)cc3)c(C#N)c2=O)cc1 — viability (MTT; 12.5 µM, 24 h): 90.3%
CSc1ccc(-c2nc3ccc(C)cc3n2Cc2ccccc2)cc1 — IC50 (MTT): 17.7 µM
COc1ccc(NC(=O)c2c(Nc3ccccc3)sc(C#N)c2NC(=O)CNc2ccc(C)cc2)cc1 — viability (SRB; 100 µM, 48 h): 62.3%
CCn1cc(-c2nc(C)no2)c(=O)c2cc(F)c(N3CCN(C)CC3)cc21 — EC50 (ATP luminescence; 48 h): > 40 µM
COc1ccc(-c2nc3ccccc3n2Cc2ccccc2)cc1OC — IC50 (MTT): 19.9 µM
O=C(CN1C(=O)/C(=C/c2ccc(O)cc2)SC1=S)Nc1ccccc1 — inhibition (MTT; 10 µM): 31.6%
CC(C)(CO)Cn1nc(-c2ccc3cc(OC4CC4)ccc3c2)c2c(N)ncnc21 — GI50: > 10 µM
CSc1ccc(-c2nc3ccccc3[nH]2)cc1 — IC50 (MTT; 48 h): 40.1 µM
COc1ccc(-c2cc(-c3ccc4oc(=O)cc(C)c4c3O)nc(N)n2)cc1 — inhibition (MTT; 32 µg/mL, 72 h): 15%
CC(=O)Oc1ccc(/C=N/NC(=O)c2ccc(Nc3cc(C)nc4c(O)cccc34)cc2)cc1 — inhibition (MTT; 20 µM): 56.7%
COc1ccc(NC(=O)c2c(Nc3ccccc3)sc(C#N)c2NC(=O)CNc2ccccc2[N+](=O)[O-])cc1 — viability (SRB; 0.1 µM, 48 h): 88.3%
O=C(CN1C(=O)/C(=C/c2cccc([N+](=O)[O-])c2)SC1=S)Nc1ccccc1 — inhibition (MTT; 10 µM): 24.2%
COc1ccc(NC(=O)c2c(Nc3ccccc3)sc(C#N)c2NC(=O)CNc2ccccc2Cl)cc1 — viability (SRB; 10 µM, 48 h): 79.2%
COc1cccc(NC(=O)CN2C(=O)/C(=C/c3ccc(F)cc3)SC2=S)c1 — inhibition (MTT; 10 µM): 10.2%
CCOC(=O)c1ccc(N2C(N)=C(C#N)C3(C(=O)Nc4ccccc43)C(C#N)=C2O)cc1 (stereo not drawn) — viability (MTT; 6.25 µM, 24 h): 61.3%
Cc1cc(Nc2ccc(C(=O)N/N=C/c3cc4ccccc4[nH]3)cc2)c2cccc(O)c2n1 — inhibition (MTT; 20 µM): 54.1%
Cc1cc(=O)oc2ccc(-c3cc(-c4ccccc4)nc(N)n3)c(O)c12 — inhibition (MTT; 8 µg/mL, 72 h): 0%
COc1ccc(NC(=O)c2c(Nc3ccccc3)sc(C(=O)NN=Cc3ccc(Br)cc3)c2NC(C)=O)cc1 — viability (SRB; 10 nM, 48 h): 92.7%
COc1cc2c(c(OC)c1OC)-c1ccc(OC)c(=O)cc1[C@@H](NC(C)=O)CC2 — inhibition (MTT; 10 µM): 56.4%
COc1ccc(NC(=O)c2c(Nc3ccccc3)sc(C(=O)NN=Cc3cc(OC)c(OC)c(OC)c3)c2NC(C)=O)cc1 — viability (SRB; 0.1 µM, 48 h): 76.5%
Cc1ccc(-c2cc(-c3ccc4oc(=O)cc(C)c4c3O)nc(N)n2)cc1 — inhibition (MTT; 32 µg/mL, 72 h): 0%
CC(=O)Nc1cccc(-n2c(=O)n(C3CC3)c(=O)c3c(Nc4ccc(I)cc4F)n(C)c(=O)c(C)c32)c1 — viability (resazurin; 1.56 nM, 72 h): 96.4%
CCn1cc(-c2nc(C)no2)c(=O)c2cc(F)c(N3CCC(CN4CCOCC4)CC3)cc21 — EC50 (ATP luminescence; 48 h): > 40 µM
CCOc1ccc(-c2nc3ccc(C)cc3[nH]2)cc1 — IC50 (MTT; 48 h): 27.4 µM
CCn1cc(-c2nc(C)no2)c(=O)c2cc(F)c(N3CCC(C(C)C)CC3)cc21 — EC50 (ATP luminescence; 48 h): > 40 µM
CCOC(=O)c1ccc(-n2c(-c3ccc(C)cc3)cc(-c3ccc(O)cc3)c(C#N)c2=O)cc1 — viability (MTT; 100 µM, 24 h): 18.3%
O=C(CN1C(=O)/C(=C/c2ccc([N+](=O)[O-])cc2)SC1=S)Nc1ccccc1 — inhibition (MTT; 10 µM): 22.6%
Cc1cc(=O)oc2ccc(-c3cc(-c4ccc(Cl)cc4)nc(N)n3)c(O)c12 — inhibition (MTT; 2 µg/mL, 72 h): 16%
COc1ccc(NC(=O)c2c(Nc3ccccc3)sc(C#N)c2NC(=O)CNc2ccccc2)cc1 — viability (SRB; 10 nM, 48 h): 90.3%
O=C(CN1C(=O)/C(=C/C2CC2)SC1=S)Nc1ccccc1 — inhibition (MTT; 10 µM): 11%
Cc1ccc2nc(-c3ccc(F)cc3)[nH]c2c1 — IC50 (MTT; 48 h): 80.4 µM
COc1ccc(NCC(=O)Nc2c(C#N)sc(Nc3ccccc3)c2C(=O)Nc2ccc(OC)cc2)cc1 — viability (SRB; 1 µM, 48 h): 71.6%
CCn1cc(-c2nc(C)no2)c(=O)c2cc(F)c(N3CCC(C)(C)CC3)cc21 — EC50 (ATP luminescence; 48 h): > 40 µM
Cc1ccc2nc(-c3ccc([N+](=O)[O-])cc3)[nH]c2c1 — IC50 (MTT; 48 h): 18.6 µM
Cc1cc(=O)oc2ccc(-c3cc(-c4cccc(Cl)c4)nc(N)n3)c(O)c12 — inhibition (MTT; 32 µg/mL, 72 h): 19%
CCOC(=O)c1ccc(-n2c(N)c(C#N)c(CC#N)c(C#N)c2=O)cc1 — viability (MTT; 12.5 µM, 24 h): 63.6%
Clc1ccc(-c2nc3ccccc3n2Cc2ccccc2)cc1Cl — IC50 (MTT): 49.9 µM
CCOC(=O)c1ccc(NC(=O)C2=C3C(=Nc4ccccc43)NC2=O)cc1 — viability (MTT; 100 µM, 24 h): 35.6%
Cc1ccc2nc(-c3ccc([N+](=O)[O-])cc3)n(Cc3ccccc3Cl)c2c1 — IC50 (MTT): 34.3 µM
CCOC(=O)c1cn(CC)c2cc(N3CCC(C)CC3)c(F)cc2c1=O — EC50 (ATP luminescence; 48 h): > 40 µM
